Common to all, as to assay type: functional
Assay [1] has as its system Radical scavenging activity. Kind of assay: Antioxidant activity assessed as inhibition of DPPH free radical production at 25 ug/mL after 30 mins by spectrophotometric analysis relative to control. In short, it runs like this: (§1)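 Test compound in methanol added to 0.004% (w/v) methanolic DPPH at a 1:4 volume ratio. Incubated 30 min at room temperature. Absorbance read against blank at 517 nm.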
(In general: Loss of DPPH colour is used to gauge radical scavenging.)

Assay [2] deals with Radical scavenging activity. The assay can be described thus: Antioxidant activity assessed as inhibition of DPPH free radical production at 100 ug/mL after 30 mins by spectrophotometric analysis relative to control. In short, it runs like this: as §1
Assay [3] in a line: Antioxidant activity assessed as inhibition of H2O2 radical scavenging activity at 25 ug/mL by spectrophotometric analysis relative to control. In short, it runs like this: (§2)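 H2O2 (40 mM) prepared in phosphate buffer, pH 7.4. Compounds at […] in phosphate buffer were added to the H2O2 solution. Absorbance of the mixture was read at 230 nm, and percent H2O2 scavenging was calculated.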

Assay [4] relates to Radical scavenging activity. Kind of assay: Antioxidant activity assessed as inhibition of DPPH free radical production at 75 ug/mL after 30 mins by spectrophotometric analysis relative to control. In short, it runs like this:
as §1

Assay [5] in a line: Antioxidant activity assessed as inhibition of H2O2 radical scavenging activity at 75 ug/mL by spectrophotometric analysis relative to control. In short, it runs like this:
as §2

Assay [6] deals with Radical scavenging activity. The assay can be described thus: Antioxidant activity assessed as inhibition of DPPH free radical production at 50 ug/mL after 30 mins by spectrophotometric analysis relative to control. In short, it runs like this: as §1
Assay [7] relates to Radical scavenging activity. Kind of assay: Antioxidant activity assessed as inhibition of DPPH free radical production after 30 mins by spectrophotometric analysis. In short, it runs like this: as §1
Assay [8] in a line: Antioxidant activity assessed as inhibition of H2O2 radical scavenging activity at 100 ug/mL by spectrophotometric analysis relative to control. In short, it runs like this: as §2
Assay [9] can be described thus: Antioxidant activity assessed as inhibition of H2O2 radical scavenging activity by spectrophotometric analysis. In short, it runs like this: as §2
Assay [10] can be described thus: Antioxidant activity assessed as inhibition of nitric oxide free radical production at 75 ug/mL after 150 mins by Griess method relative to control. In short, it runs like this:
(§3)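 NO generated from sodium nitroprusside (10 mM) in 0.2 M phosphate buffered saline, pH 7.4, with compound at […]. Incubated 150 min at 25 °C. An aliquot was mixed 1:1 with Griess reagent (1% sulfanilamide, 2% H3PO4, 0.1% naphthylethylenediamine dihydrochloride).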
For orientation: The Griess reaction detects nitrite, a stable product of nitric oxide.

Assay [11] is described as follows: Antioxidant activity assessed as inhibition of nitric oxide free radical production at 25 ug/mL after 150 mins by Griess method relative to control. In short, it runs like this: as §3
Assay [12] is described as follows: Antioxidant activity assessed as inhibition of nitric oxide free radical production after 150 mins by Griess method. In short, it runs like this: as §3
The nature of assay [13]: Antioxidant activity assessed as inhibition of nitric oxide free radical production at 50 ug/mL after 150 mins by Griess method relative to control. In short, it runs like this: as §3
The nature of assay [14]: Antioxidant activity assessed as inhibition of nitric oxide free radical production at 100 ug/mL after 150 mins by Griess method relative to control. In short, it runs like this:
as §3

Assay [15] is described as follows: Antioxidant activity assessed as inhibition of H2O2 radical scavenging activity at 50 ug/mL by spectrophotometric analysis relative to control. In short, it runs like this:
as §2

SMILES strings stand for the structures. Values after ≈ are worked out from the molar mass of the structure shown.

Experimental findings from ChEMBL document CHEMBL2150985, “Synthesis and antioxidant activity of 1,3,4-oxadiazole tagged thieno[2,3-d]pyrimidine derivatives” (Eur J Med Chem, 2012) are described below.

A word on the inhibition: it is the relative decrease from the control value, in per cent. By IC50 is commonly meant the point on the concentration scale where inhibition reaches its midpoint. `Cc1c(-c2nnc(-c3ccccc3)o2)sc2ncnc(Nc3ccc(F)c(Cl)c3)c12`: the inhibition in assay [1] was determined as 68.5%; in assay [2], 79.2%; in [3], 60.3%; in assay [4], 74.9%; in assay [5], 67.8%; in [6] it was 72.8%. Further, the inhibition is 70.9% in assay [8]; 78.2% in assay [10]; 72.9% in [11]; 74.1% in assay [13]; 82.4% in assay [14]; 63.5% in assay [15]. In addition, the concentration for half-maximal inhibition (IC50) in assay [7] came out at 18.25 mg/L (≈ 41.7 µM); in assay [9], 20.74 mg/L (≈ 47.4 µM); in assay [12] it was 17.14 mg/L (≈ 39.1 µM).

Take `O=C1O[C@H]([C@@H](O)CO)C(O)=C1O` [ASCORBIC ACID]: the inhibition in [1] was 82.7%; in assay [2], 87.2%; in assay [3], 76.4%; in [4], 85.5%; in [5] it was 82.4%; in [6], 83.5%. Besides, the inhibition in [8] came to 86.6%; in assay [10] it was 88.3%; in assay [11], 84.7%; in [13], 86%; in assay [14], 90.4%; in assay [15] it was 78.6%. Further, the IC50 in assay [7] amounted to 15.11 mg/L (≈ 85.8 µM); in assay [9] it was 16.35 mg/L (≈ 92.8 µM); in [12], 14.75 mg/L (≈ 83.7 µM).

On to `Cc1c(-c2nnc(-c3ccccc3)o2)sc2ncnc(Nc3ccc(F)cc3)c12`, for which the inhibition was found to be 72.5% in assay [1]; 83.1% in assay [2]; 66.3% in [3]; 78.4% in assay [4]; 71.7% in assay [5]; 75.8% in assay [6]. For the same molecule, the inhibition in assay [8] was 74.2%; in assay [10] it was 82.4%; in assay [11], 73.1%; in assay [13], 78.1%; in assay [14] it was 84.9%; in [15], 69.5%. Further, the results for the IC50 in [7], in assay [9] and in [12] were 17.25 mg/L (≈ 42.8 µM), 18.85 mg/L (≈ 46.7 µM) and 17.1 mg/L (≈ 42.4 µM), respectively.
